PMC13570607 (European journal of medicinal chemistry, 2025)

What was measured:
Kinetic solubility = assay type: physicochemical; details: PBS pH 7.4; room temp 24 h
Summary of the method: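 A 10 mM DMSO stock was diluted 1 μL into 99 μL PBS pH 7.4. It was held at room temperature for 24 h, filtered, and quantified by LC/MS/MS.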

[1] = Parallel Artificial Membrane Permeability Assay; assay type: in vitro ADME; details: 5 μM; 37 °C; 5 h
Summary of the method: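 Passive permeability was measured on a pre-coated PAMPA plate. The donor (bottom) side held 0.02% BSA in PBS with compound added from DMSO solution. The receiver (top) side held 0.4% BSA in PBS. After 5 h at 37 °C, receiver samples were quantified by LC/MS/MS.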

[2] = Hepatic microsomal stability; assay type: in vitro ADME; details: mouse liver microsomes 1 mg/mL; 1 μM compound; NADPH
Summary of the method: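 Incubation buffer was 100 mM potassium phosphate, pH 7.4. The reaction was started with NADPH (1 mM final). Aliquots taken at 0, 5, 10, 20, 40 and 60 min were quenched in acetonitrile (5x v:v), filtered and analysed by LC-MS/MS. Data were log-transformed to give half-life and intrinsic clearance.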

Equilibrium solubility = assay type: physicochemical; details: PBS pH 7.4; 24 h
Summary of the method: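 About 1-2 mg of dry compound was added to 1 mL PBS pH 7.4 in a test tube. The mixture was inverted for 24 h, then filtered, and the filtrate was quantified by LC/MS/MS.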

TG2 = target: T1, TG2 (Homo sapiens, UniProt P21980); assay: TG2 transamidase activity in protein lysates of treated SKOV3 cells; assay type: cell-based
T1 sequence (P21980 1-687): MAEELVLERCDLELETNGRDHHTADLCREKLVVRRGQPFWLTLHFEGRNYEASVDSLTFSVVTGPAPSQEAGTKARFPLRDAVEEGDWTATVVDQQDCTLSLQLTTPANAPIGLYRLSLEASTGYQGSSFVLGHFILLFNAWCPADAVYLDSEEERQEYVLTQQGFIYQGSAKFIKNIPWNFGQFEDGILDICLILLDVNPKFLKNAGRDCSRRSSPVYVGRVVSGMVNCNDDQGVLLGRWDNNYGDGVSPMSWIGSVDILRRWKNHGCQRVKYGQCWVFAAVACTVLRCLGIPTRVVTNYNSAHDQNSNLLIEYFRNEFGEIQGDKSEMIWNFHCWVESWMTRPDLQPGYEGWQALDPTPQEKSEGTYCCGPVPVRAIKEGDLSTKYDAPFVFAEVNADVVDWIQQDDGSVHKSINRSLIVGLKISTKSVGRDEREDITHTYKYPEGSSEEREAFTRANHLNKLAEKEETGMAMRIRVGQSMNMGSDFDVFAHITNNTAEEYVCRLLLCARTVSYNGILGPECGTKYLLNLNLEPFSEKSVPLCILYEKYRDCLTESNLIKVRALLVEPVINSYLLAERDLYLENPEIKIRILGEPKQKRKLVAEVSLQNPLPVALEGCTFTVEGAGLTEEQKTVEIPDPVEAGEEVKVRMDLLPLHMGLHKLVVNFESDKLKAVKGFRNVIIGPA
Summary of the method: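 SKOV3 cells were treated with 10 μM test compound for 24 h, and lysates were assayed in a colorimetric transamidase kit. Controls were a reference TG2 inhibitor at 20 μM, VHL ligand at 10 μM, 50 mM EDTA, and lysates of TG2-knockdown or control-shRNA cells. Lysates were incubated with assay mixture for 30 min at 37 °C, then washed, including a 0.1 M NaOH wash. Detection used streptavidin-HRP (1:2000, 15 min, 37 °C), then HRP substrate for 5 min, stopped, and read at 450 nm.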

Row | Kinetic Solubility (Kinetic solubility) [µM] | PAMPA Permeability [1] | Microsomal Stability Clint [2] [µL/min/mg] | Microsomal Stability T1/2 [2] [min] | Equilibrium Solubility (Equilibrium solubility) [µM] | TG2 enzymatic (transamidase) activity (TG2; 20 μM) | TG2 enzymatic (transamidase) activity (TG2; 10 μM, 24 hours) | SMILES
1 | 54.96 | 2.60 10^−6 cm*s^−1 | 46 | 15.2 | 0.76 | no effect on transamidating activity |  | Cc1cc(N(C)C)nc(Nc2ccc(NC(=O)Cc3ccccc3)cc2)n1 [MT4]
2 |  |  |  |  |  |  | no effect on transamidating activity | Cc1ncsc1-c1ccc(CNC(=O)[C@@H]2C[C@@H](O)CN2C(=O)[C@@H](N)C(C)(C)C)cc1 [VHL ligand 1]
